Laboratory results reported in ChEMBL document CHEMBL5370536, “Design, synthesis, and biological activity of dual monoamine oxidase A and heat shock protein 90 inhibitors, N-Methylpropargylamine-conjugated 4-isopropylresorcinol for glioblastoma” (Eur J Med Chem, 2023).
Each block holds one compound with its values, some of them ahead of it. Calls of active or inactive are those of the source. No cut-off for these calls is given here.

Assays:
[1] = target: T1, Amine oxidase [flavin-containing] A (Mus musculus, UniProt Q64133); assay: Inhibition of MAO A in mouse GL26 cells preincubated for 20 mins followed by 14C-labeled 5-hydroxytryptamine addition and measured after 20 mins by scintillation counter analysis; format: cell-based
T1 sequence (Q64133 whole entry): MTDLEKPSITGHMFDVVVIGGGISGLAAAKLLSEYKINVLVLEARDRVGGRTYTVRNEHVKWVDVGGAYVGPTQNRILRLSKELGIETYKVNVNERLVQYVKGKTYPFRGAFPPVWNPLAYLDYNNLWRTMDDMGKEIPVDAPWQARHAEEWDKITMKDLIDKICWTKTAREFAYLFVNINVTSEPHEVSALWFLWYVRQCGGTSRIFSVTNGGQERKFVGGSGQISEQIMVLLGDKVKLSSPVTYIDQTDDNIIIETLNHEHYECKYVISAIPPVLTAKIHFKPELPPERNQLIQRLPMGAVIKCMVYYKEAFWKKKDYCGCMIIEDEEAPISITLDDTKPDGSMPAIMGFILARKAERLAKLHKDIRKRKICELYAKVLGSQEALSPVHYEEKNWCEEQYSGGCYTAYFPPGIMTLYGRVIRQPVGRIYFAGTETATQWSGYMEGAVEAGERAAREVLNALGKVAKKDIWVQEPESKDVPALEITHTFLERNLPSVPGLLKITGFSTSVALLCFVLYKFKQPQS

[2] = Antiproliferative activity against mouse GL26 cells assessed as inhibition of cell growth measured after 48 hrs by MTT assay; format: functional, cell-based; conditions: GL26, 48 h
In short: (§1)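 Cells plated at 5×10³ per well 24 h before compound and grown in DMEM with 10% FBS at 37°C, 5% CO₂. After 48 h exposure, the medium was replaced with 0.5 mg/mL MTT for 3 h. Formazan was dissolved in DMSO and read at 570 nm.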

GL26 [3] = assay: Downregulation of Akt phosphorylation expression at Ser 473 residues in mouse GL26 cells at 0.1 to 3 uM incubated for 24 hrs by Western blot analysis; format: functional, cell-based; conditions: dose 0.1-3 µM
In short: (§2)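 GL26 and U251R cells were seeded at 3 × 10⁵ per well 24 h ahead, then treated in compound-containing medium for 24 h. Cells were washed twice in ice-cold PBS and lysed in RIPA buffer (150 mM NaCl, 1% Triton X-100, 0.5% deoxycholate, 0.1% SDS, 50 mM Tris pH 8.0) plus protease inhibitors. Lysate was cleared at 4°C, protein was quantified by BCA, and western blotting followed.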

U-251 [4] = assay: Downregulation of Akt phosphorylation expression at Ser 473 residues in human Temozolomide-resistant U-251 cells at 0.1 to 3 uM incubated for 24 hrs by Western blot analysis; format: functional, cell-based; conditions: dose 0.1-3 µM; in short: as §2
GL26 [5] = assay: Downregulation of IFN-gamma induced PD-L1 expression in mouse GL26 cells at 20 uM incubated for 24 hrs by flow cytometry analysis; format: functional, cell-based
In short: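 GL26 cells were seeded at 3.6 × 10⁵ per well and exposed to compound, with or without 10 ng/mL IFN-γ, for 24 h. Cells were stained with goat anti-PD-L1 for 1 h, then FITC donkey anti-goat for 1 h. Surface FITC was read by flow cytometry, and MFI was normalized to the secondary-only control as an MFI ratio.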

GL26 [6] = assay: Antitumor activity against mouse GL26 cells xenografted in C57BL/6J mouse model assessed as tumor growth inhibition at 10 mg/kg, ip administered daily for 14 days by caliper method; conditions: time 14.0 day
[7] = target: Heat shock protein HSP 90-alpha (Homo sapiens, UniProt P07900); assay: Inhibition of human recombinant HSP90alpha preincubated for 30 mins followed by FITC-GM addition and mesured after 3 hrs by fluorescence polarization assay
U-251 [8] = assay: Antiproliferative activity against human Temozolomide-resistant U-251 cells assessed as inhibition of cell growth measured after 48 hrs by MTT assay; format: functional, cell-based; conditions: U-251, 48 h; in short: as §1
U-87 MG = assay: Antiproliferative activity against human U-87 MG cells assessed as inhibition of cell growth measured after 72 hrs by CCK8 method; format: functional, cell-based, U-87MG ATCC
In short: (§3)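 Cell lines from ATCC or from patient surgical specimens (P1S, P3, P3R), kept in DMEM with 10% FBS and 1% penicillin/streptomycin at 37°C, 5% CO₂. P3R medium also held 50 μM TMZ. Cells were seeded at 2×10³/well 24 h before compound, then exposed 72 h.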

[9] = Antiproliferative activity against human U373 MG cells assessed as inhibition of cell growth measured after 72 hrs by CCK8 method; format: functional, cell-based, U-373MG ATCC; in short: as §3
LN-229 = assay: Antiproliferative activity against human LN-229 cells assessed as inhibition of cell growth measured after 72 hrs by CCK8 method; format: functional, cell-based; conditions: LN-229, 72 h; in short: as §3
A 172 = assay: Antiproliferative activity against human A-172 cells assessed as inhibition of cell growth measured after 72 hrs by CCK8 method; format: functional, cell-based; conditions: A 172, 72 h; in short: as §3
T98G = assay: Antiproliferative activity against human T98G cells assessed as inhibition of cell growth measured after 72 hrs by CCK8 method; format: functional, cell-based; in short: as §3
[10] = Antiproliferative activity against human patient-derived, TMZ-resistant and concurrent chemo-radiotherapy (CCRT)-resistant P1S cell assessed as inhibition of cell growth measured after 72 hrs by CCK8 method; format: functional, cell-based; in short: as §3
[11] = Antiproliferative activity against human patient-derived P3 cell assessed as inhibition of cell growth measured after 72 hrs by CCK8 method; format: functional, cell-based; in short: as §3
[12] = Antiproliferative activity against human patient-derived TMZ-resistant GBM cells with MGMT negative P3R cell assessed as inhibition of cell growth measured after 72 hrs by CCK8 method; format: functional, cell-based; in short: as §3
GL26 [13] = assay: Downregulation of HER2 expression in mouse GL26 cells incubated for 24 hrs by Western blot analysis; format: functional, cell-based; conditions: dose 0.1-3 µM
GL26 [14] = assay: Downregulation of Akt phosphorylation expression at Ser 473 residues in mouse GL26 cells incubated for 24 hrs by Western blot analysis; format: functional, cell-based; conditions: dose 0.1-3 µM
U-251 [15] = assay: Downregulation of HER2 expression in human Temozolomide-resistant U-251 cells incubated for 24 hrs by Western blot analysis; format: functional, cell-based; conditions: dose 0.1-3 µM
U-251 [16] = assay: Downregulation of Akt phosphorylation expression at Ser 473 residues in human Temozolomide-resistant U-251 cells incubated for 24 hrs by Western blot analysis; format: functional, cell-based; conditions: dose 0.1-3 µM
U-251 [17] = assay: Upregulation of HSP70 expression in human Temozolomide-resistant U-251 cells incubated for 24 hrs by Western blot analysis; format: functional, cell-based; conditions: dose 0.1-3 µM
GL26 [18] = assay: Upregulation of HSP70 expression in mouse GL26 cells incubated for 24 hrs by Western blot analysis; format: functional, cell-based; conditions: dose 0.1-3 µM
GL26 [19] = assay: Downregulation of IFN-gamma induced PD-L1 expression in mouse GL26 cells incubated for 24 hrs by flow cytometry analysis; format: functional, cell-based
In short: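 GL26 cells at 3.6 × 10⁵ per well were treated at various concentrations with or without 10 ng/mL IFN-γ for 24 h. Cells were stained with goat anti-PD-L1 for 1 h in PBS/0.05% BSA, then FITC donkey anti-goat for 1 h, and read by flow cytometry. MFI was normalised to the secondary-antibody-only isotype control and expressed as an MFI ratio.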

HCT-116 [20] = assay: Downregulation of PD-L1 expression in human HCT-116 cells; format: functional, cell-based
In short: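 HCT116 cells at 3 × 10⁵ per well were treated at various concentrations with or without 20 ng/mL IFN-γ for 48 h. Cells were stained with mouse anti-PD-L1 for 1 h in PBS/0.05% BSA, then FITC goat anti-mouse for 1 h. Surface FITC mean fluorescence intensity was measured by flow cytometry.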

[21] = Antitumor activity against mouse GL26 cells xenografted in C57BL/6J mouse model assessed as tumor growth inhibition at 25 mg/kg, ip administered daily for 3 days followed by every 3 days for 14 days by caliper method relative to control; format: functional; conditions: GL26, 336 h, time 14 day, read-out: TGI
In short: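 Male C57BL/6J mice aged 8-9 weeks received 2 × 10⁵ GL26 cells subcutaneously in the lower back. From day 9 after implantation, once tumours were palpable, 25 mg/kg was given i.p. daily for 3 days and then every 3 days over 14 days. Caliper volume was length × width² ÷ 2. TGI% was taken relative to the mean tumour size of the vehicle group.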

[22] = Toxicity in C57BL/6J mouse assessed as change in body weight at 25 mg/kg, ip measured after 3 days; format: organism-based; conditions: in vivo, 72 h, time 3 day
In short: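 Male C57BL/6J mice, 8-9 weeks old, given 2 × 10⁵ GL26 cells subcutaneously in the lower back. From day 9, when tumor was visible, dosing was i.p. for 14 days with vehicle, clorgyline 10 mg/kg daily, or test compounds 25 mg/kg daily for the first 3 days then every 3 days. Tumor was measured by caliper, volume = length × width² ÷ 2, and TGI% was taken against the vehicle-group mean. Body weight was tracked.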

SF-268 = assay: Growth inhibition of human SF-268 cells incubated for 48 hrs by SRB assay; format: functional
In short: (§4)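 NCI-60 panel screen: cells seeded at 5000 to 40000 per well according to doubling time, 24 h before drug addition at various concentrations. A time-zero plate was TCA-fixed at drug addition. After 48 h drug exposure, growth was read by sulforhodamine B staining. Percent growth = [(Ti − Tz)/(C − Tz)] × 100, and GI50 is the concentration at which this equals 50.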

SF-295 = assay: Growth inhibition of human SF-295 cells incubated for 48 hrs by SRB assay; format: functional; in short: as §4
SF-539 = assay: Growth inhibition of human SF-539 cells incubated for 48 hrs by SRB assay; format: functional; in short: as §4
SNB-19 = assay: Growth inhibition of human SNB-19 cells incubated for 48 hrs by SRB assay; format: functional; in short: as §4
SNB-75 = assay: Growth inhibition of human SNB-75 cells incubated for 48 hrs by SRB assay; format: functional; in short: as §4
U-251 [23] = assay: Growth inhibition of human U-251 cells incubated for 48 hrs by SRB assay; format: functional; in short: as §4
HL-60 = assay: Growth inhibition of human HL-60 cells incubated for 48 hrs by SRB assay; format: functional; in short: as §4
K562 = assay: Growth inhibition of human K562 cells incubated for 48 hrs by SRB assay; format: functional; in short: as §4
RPMI-8226 = assay: Growth inhibition of human RPMI-8226 cells incubated for 48 hrs by SRB assay; format: functional; in short: as §4
A549 = assay: Growth inhibition of human A549 cells incubated for 48 hrs by SRB assay; format: functional; in short: as §4
NCI-H460 = assay: Growth inhibition of human NCI-H460 cells incubated for 48 hrs by SRB assay; format: functional; in short: as §4
NCI-H522 = assay: Growth inhibition of human NCI-H522 cells incubated for 48 hrs by SRB assay; format: functional; in short: as §4
HCT-116 [24] = assay: Growth inhibition of human HCT-116 cells incubated for 48 hrs by SRB assay; format: functional; in short: as §4

IC50 [1]: 880 nM
Compound: C#CCN(C)CCCOc1cccc(N(CCC)C(=O)c2cc(C(C)C)c(O)cc2O)c1Cl

IC50 [1]: 860 nM
Compound: C#CCN(C)CCCOc1cc(N(CCC)C(=O)c2cc(C(C)C)c(O)cc2O)ccc1Cl

Compound: C#CCN(C)CCCOc1ccc(Cl)cc1Cl [CLORGILINE]
IC50 [2]: > 100000 nM | Activity (GL26 [3]): Active | Activity (U-251 [4]): Active | Activity (GL26 [5]): Active | Activity (GL26 [6]): inactive

Compound: C#CCN(C)CCCOc1ccc(N(C)C(=O)c2cc(C(C)C)c(O)cc2O)cc1Cl
IC50 [1]: 1770 nM | IC50 [7]: 19 nM | IC50 [2]: 730 nM | IC50 (U-251 [8]): 840 nM | IC50 (U-87 MG): 350 nM | IC50 [9]: 1460 nM | IC50 (LN-229): 400 nM | IC50 (A 172): 3310 nM | IC50 (T98G): 460 nM | IC50 [10]: 860 nM | IC50 [11]: 2730 nM | IC50 [12]: 2530 nM | Activity (GL26 [13]): Dose-Dependent Effect | Activity (GL26 [14]): Dose-Dependent Effect | Activity (U-251 [15]): Dose-Dependent Effect | Activity (U-251 [16]): Dose-Dependent Effect | Activity (U-251 [17]): Dose-Dependent Effect | Activity (GL26 [18]): Dose-Dependent Effect | Activity (GL26 [19]): Dose-Dependent Effect | Activity (HCT-116 [20]): Active | inhibition in vivo at 25 mg/kg [21]: 63.2% | Activity [22]: Toxic | GI50 (SF-268): 520 nM | GI50 (SF-295): 290 nM | GI50 (SF-539): 320 nM | GI50 (SNB-19): 440 nM | GI50 (SNB-75): 420 nM | GI50 (U-251 [23]): 320 nM | GI50 (HL-60): 40 nM | GI50 (K562): 70 nM | GI50 (RPMI-8226): 380 nM | GI50 (A549): 190 nM | GI50 (NCI-H460): 40 nM | GI50 (NCI-H522): 80 nM | GI50 (HCT-116 [24]): 80 nM
